Calls of active or inactive are those of the source. No cut-off for these calls is given here.
Legend:
MCF7 = test: Cytotoxicity against human ER positive MCF7 cells assessed as cell viability at 1 uM after 72 hrs by MTT assay; format: functional, cell-based
Outline: (§1)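 Lines kept in DMEM with 10% fetal bovine serum and 1% penicillin/streptomycin at 37 °C, 5% CO2. Compound applied at 1 µM for 72 h, then standard MTT reduction read-out. Viability given as mean percentage of formazan formed by treated cells relative to mock-treated cells (0.1% DMSO). Run in quadruplicate, standard error, Student's t-test.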

MDA-MB-231 = test: Cytotoxicity against human ER negative MDA-MB-231 cells assessed as cell viability at 1 uM after 72 hrs by MTT assay; format: functional, cell-based; outline: as §1

SMILES	Activity (MCF7)	Activity (MDA-MB-231)
CC/C(=C(/c1ccc(OCCN(C)C)cc1)c1ccc(OC(=O)CCCCCCCCC(=O)C2=C(C)/C(=C/c3[nH]c(-c4ccc[nH]4)cc3OC)N=C2C)cc1)c1ccccc1	inactive	–
COc1cc(-c2ccc[nH]2)[nH]c1/C=C1\N=C(C)C(C(=O)CCC(=O)Oc2ccc3c(c2)CC[C@@H]2[C@@H]3CC[C@]3(C)C(=O)CC[C@@H]23)=C1C	inactive	Active

From ChEMBL document CHEMBL2417509, “Synthesis and biological evaluation of prodigiosene conjugates of porphyrin, estrone and 4-hydroxytamoxifen” (2013)
